Columns and labels:
[1] = target: T1, Kappa-type opioid receptor (Homo sapiens, UniProt P41145); assay: Displacement of [3H]U69593 from kappa opioid receptor (unknown origin)
Summary of the method: (§1)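 Competition radioligand binding. Ki was determined against [3H]DAMGO for MOR, [3H]DADLE for DOR and […] for KOR. Values are the mean of three experiments, each run in duplicate.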

[2] = target: Delta-type opioid receptor (Homo sapiens, UniProt P41143); assay: Displacement of [3H]DADLE from delta opioid receptor (unknown origin); summary of the method: as §1
Chain of Delta-type opioid receptor (P41143 whole entry): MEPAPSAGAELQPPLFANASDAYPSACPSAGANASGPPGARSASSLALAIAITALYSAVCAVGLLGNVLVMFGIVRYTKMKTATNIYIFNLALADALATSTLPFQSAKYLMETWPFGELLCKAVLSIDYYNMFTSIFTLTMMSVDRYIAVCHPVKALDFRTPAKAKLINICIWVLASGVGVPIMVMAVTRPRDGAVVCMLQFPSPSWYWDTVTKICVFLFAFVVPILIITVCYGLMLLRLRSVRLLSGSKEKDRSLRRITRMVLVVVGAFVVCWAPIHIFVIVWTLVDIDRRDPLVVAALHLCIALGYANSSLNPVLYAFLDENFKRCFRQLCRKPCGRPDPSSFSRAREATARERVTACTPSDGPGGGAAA

[3] = target: Mu-type opioid receptor (Homo sapiens, UniProt P35372); assay: Displacement of [3H]DAMGO from mu opioid receptor (unknown origin); summary of the method: as §1
Chain of Mu-type opioid receptor (P35372 whole entry): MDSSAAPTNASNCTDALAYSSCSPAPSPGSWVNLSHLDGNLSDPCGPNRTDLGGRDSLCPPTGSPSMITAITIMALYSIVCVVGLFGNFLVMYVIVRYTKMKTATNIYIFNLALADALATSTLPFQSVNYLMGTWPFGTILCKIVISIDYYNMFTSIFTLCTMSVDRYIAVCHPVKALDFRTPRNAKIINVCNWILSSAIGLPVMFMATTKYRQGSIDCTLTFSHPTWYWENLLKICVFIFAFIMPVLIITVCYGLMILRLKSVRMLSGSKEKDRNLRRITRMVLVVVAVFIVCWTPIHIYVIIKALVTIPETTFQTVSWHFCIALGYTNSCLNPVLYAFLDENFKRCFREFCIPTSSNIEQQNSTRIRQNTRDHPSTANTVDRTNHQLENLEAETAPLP

[4] = species on record: Homo sapiens; assay: Selectivity ratio of Ki for mu opioid receptor (unknown origin) to Ki for kappa opioid receptor (unknown origin)
[5] = species on record: Homo sapiens; assay: Selectivity ratio of Ki for delta opioid receptor (unknown origin) to Ki for kappa opioid receptor (unknown origin)
[6] = target: T1, Kappa-type opioid receptor; assay: Agonist activity at kappa opioid receptor in human HEK293 cells assessed as stimulation of Galphai signaling by cAMP assay; format: functional, cell-based
Summary of the method: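 Live HEK293 cells carrying the cAMP biosensor GloSensor-22F. Galphai activation through KOR was read from the cAMP signal. EC50 reported as mean ± SD.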

T1 sequence (P41145 whole entry): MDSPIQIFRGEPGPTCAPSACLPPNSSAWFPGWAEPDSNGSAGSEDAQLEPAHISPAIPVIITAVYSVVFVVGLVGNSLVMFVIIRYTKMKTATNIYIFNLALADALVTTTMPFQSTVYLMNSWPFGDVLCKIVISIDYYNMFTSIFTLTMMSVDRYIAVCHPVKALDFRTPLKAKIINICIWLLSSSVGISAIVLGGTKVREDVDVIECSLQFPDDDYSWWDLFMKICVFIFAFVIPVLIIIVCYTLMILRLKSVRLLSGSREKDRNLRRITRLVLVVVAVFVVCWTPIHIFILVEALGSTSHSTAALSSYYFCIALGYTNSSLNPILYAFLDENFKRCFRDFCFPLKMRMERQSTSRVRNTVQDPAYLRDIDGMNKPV

SMILES	Ki [1] [µM]	Ki [2] [µM]	Ki [3] [µM]	Ratio Ki [4]	Ratio Ki [5]	EC50 [6] [µM]
COC(=O)[C@@H]1C[C@H](OC(=O)CCCC(=O)O)C(=O)[C@H]2[C@@]1(C)CC[C@H]1C(=O)O[C@H](c3ccoc3)C[C@]21C	0.263	> 10	4.57	17	> 38	–
COC(=O)[C@@H]1C[C@H](OC(=O)/C=C\C(=O)O)C(=O)[C@H]2[C@@]1(C)CC[C@H]1C(=O)O[C@H](c3ccoc3)C[C@]21C	> 10	> 10	> 10	1	1	–
COC(=O)[C@@H]1C[C@H](OC(=O)CC(=O)OC(C)(C)C)C(=O)[C@H]2[C@@]1(C)CC[C@H]1C(=O)O[C@H](c3ccoc3)C[C@]21C	0.148	> 10	> 10	–	> 67	–
COC(=O)CC(=O)O[C@H]1C[C@@H](C(=O)OC)[C@]2(C)CC[C@H]3C(=O)O[C@H](c4ccoc4)C[C@]3(C)[C@H]2C1=O	0.002	4.32	> 10	–	2160	0.137
COC(=O)CCC(=O)O[C@H]1C[C@@H](C(=O)OC)[C@]2(C)CC[C@H]3C(=O)O[C@H](c4ccoc4)C[C@]3(C)[C@H]2C1=O	0.036	> 10	> 10	–	> 277	0.855
CCOC(=O)CC(=O)O[C@H]1C[C@@H](C(=O)OC)[C@]2(C)CC[C@H]3C(=O)O[C@H](c4ccoc4)C[C@]3(C)[C@H]2C1=O [ETHYLSALVINORINB-2-O-MALONATE]	0.021	> 10	> 10	–	> 476	0.052
COC(=O)[C@@H]1C[C@H](O)C(=O)[C@H]2[C@@]1(C)CC[C@H]1C(=O)O[C@H](c3ccoc3)C[C@]21C [SALVINORIN B]	–	> 10	> 10	–	–	–
CCOC(=O)CCC(=O)O[C@H]1C[C@@H](C(=O)OC)[C@]2(C)CC[C@H]3C(=O)O[C@H](c4ccoc4)C[C@]3(C)[C@H]2C1=O	0.437	> 10	> 10	–	> 23	–
COC(=O)CCCCC(=O)O[C@H]1C[C@@H](C(=O)OC)[C@]2(C)CC[C@H]3C(=O)O[C@H](c4ccoc4)C[C@]3(C)[C@H]2C1=O	0.575	> 10	> 10	–	> 17	–
COC(=O)/C=C/C(=O)O[C@H]1C[C@@H](C(=O)OC)[C@]2(C)CC[C@H]3C(=O)O[C@H](c4ccoc4)C[C@]3(C)[C@H]2C1=O	0.039	> 10	0.711	18	> 256	0.07
COC(=O)[C@@H]1C[C@H](OC(=O)c2ccccc2C(=O)O)C(=O)[C@H]2[C@@]1(C)CC[C@H]1C(=O)O[C@H](c3ccoc3)C[C@]21C	2.29	> 10	> 10	–	> 4	–
CCOC(=O)/C=C/C(=O)O[C@H]1C[C@@H](C(=O)OC)[C@]2(C)CC[C@H]3C(=O)O[C@H](c4ccoc4)C[C@]3(C)[C@H]2C1=O	0.427	> 10	0.724	2	> 23	–
COC(=O)CCCC(=O)O[C@H]1C[C@@H](C(=O)OC)[C@]2(C)CC[C@H]3C(=O)O[C@H](c4ccoc4)C[C@]3(C)[C@H]2C1=O	0.302	> 10	5.01	16	> 33	–
COC(=O)[C@@H]1C[C@H](OC(=O)CSC#N)C(=O)[C@H]2[C@@]1(C)CC[C@H]1C(=O)O[C@H](c3ccoc3)C[C@]21C [22-THIOCYANATOSALVINORIN A]	–	> 10	> 10	–	–	–
COC(=O)[C@@H]1C[C@H](OC(=O)CCC(=O)O)C(=O)[C@H]2[C@@]1(C)CC[C@H]1C(=O)O[C@H](c3ccoc3)C[C@]21C	4.07	> 10	> 10	–	–	–

From ChEMBL document CHEMBL2380279 (Bioorg Med Chem Lett, 2013)
